Results from ChEMBL document CHEMBL3120090, “High-affinity recognition of HIV-1 frameshift-stimulating RNA alters frameshifting in vitro and interferes with HIV-1 infectivity” (J Med Chem, 2014).
Activity calls are given as the source filed them. No cut-off for these calls is given here.

Columns and labels:
[1] = Binding affinity to HIV-1 FSS RNA; set-up: species or system Human immunodeficiency virus 1
[2] = Binding affinity to FSS DNA (unknown origin) after 10 mins by fluorescence titration analysis
How it was run: (§1)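 Solution fluorescence titration in 20 mM HEPES, 150 mM NaCl. Compound at 1 μM, titrated with unlabeled HIV-1 FSS RNA (10 μM stock), FSS DNA or yeast tRNA (40 μM stocks). 10 min equilibration after each addition. Quenching of benzo[g]quinoline fluorescence read in triplicate 1 min apart, corrected for dilution; KD from saturable quenching. Error is SD.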

HEK293FT [3] = assay: Binding affinity to HTLV-2 FSS RNA transfected in HEK293FT cells at 1 to 50 uM after 36 hrs by Renilla/firefly luciferase reporter gene assay; format: cell-based; conditions: Human T-lymphotropic virus 2
How it was run: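 HEK293FT cells transiently transfected with pDualHTLV-2(−1) (Fluc made only via −1 frameshift at the HTLV-2 site) and treated 5 h later with compound (0–50 μM) in triplicate for 36 h at 37 °C. Fluc/Rluc ratio from lysate, relative to untreated transfected cells. Error is SEM.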

[4] = Binding affinity to yeast tRNA after 10 mins by fluorescence titration analysis; set-up: species or system Saccharomyces cerevisiae; how it was run: as §1
[5] = Binding affinity to HIV-1 FSS RNA after 10 mins by fluorescence titration analysis; set-up: species or system Human immunodeficiency virus 1; how it was run: as §1
[6] = Binding affinity to HIV-1 FSS RNA in 20 mM HEPES buffer by surface plasmon resonance analysis in presence of 150 mM NaCl, 5 mM MgCl2 and 0.005 % tween-20; set-up: species or system Human immunodeficiency virus 1
How it was run: (§2)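 SPR with HIV-1 FSS RNA captured on low-density (~300 RU) and high-density (~1200 RU) chips. Compound flowed at 50 μL/min in 20 mM HEPES, 150 mM NaCl, 5 mM MgCl2, 0.005% Tween-20. 0.5 or 1 M NaCl regeneration as needed. Each concentration injected at least twice. Kinetic constants and KD from individual fits of reference-subtracted sensorgrams.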

[7] = Selectivity ratio of KD for yeast tRNA to KD for HIV-1 FSS RNA
How it was run: (§3)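 Ratios of fluorescence-titration KD values (20 mM HEPES, 150 mM NaCl; compound 1 μM): KD for FSS DNA or total yeast tRNA divided by KD for HIV-1 FSS RNA.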

HEK293FT [8] = assay: Binding affinity to HIV-1 FSS RNA transfected in HEK293FT cells at 50 uM after 36 hrs by Renilla/firefly luciferase reporter gene assay; format: cell-based; conditions: Human immunodeficiency virus 1
How it was run: (§4)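 HEK293FT cells (1.5 × 10^4/well) transiently transfected with pDualHIV(−1) or in-frame pDualHIV(0) Rluc–FSS–Fluc plasmid (0.2 μg). Compound (0–50 μM) added 5 h later, in triplicate, for 36 h at 37 °C. Fluc/Rluc ratio from lysate, expressed relative to untreated transfected cells (100%). Error is SEM.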

[9] = Binding affinity to HIV-1 FSS RNA in HBS buffer at pH 7.4 by surface plasmon resonance analysis; set-up: species or system Human immunodeficiency virus 1; conditions: read-out: Kd
How it was run: (§5)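 RNA captured on SPR chips at low (~300 RU) and high (~1200 RU) density, each measured once. Compound flowed in HBS (0.01 M HEPES, 0.150 M NaCl, pH 7.4) at 60 μL/min over at least five concentrations, each injected at least twice. A 20 s 0.5 or 1 M NaCl pulse regenerated the chip where needed. Reference-subtracted, blank-corrected sensorgrams (association plus dissociation) were globally fit to 1:1 Langmuir; error is standard error of the fit.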

[10] = system: Human immunodeficiency virus 1; assay: Binding affinity to HIV-1 FSS RNA in HBS buffer at pH 7.4 assessed as association rate by surface plasmon resonance analysis; how it was run: as §5
[11] = system: Human immunodeficiency virus 1; assay: Antiviral activity against HIV-1 NL4-3 assessed as reduction in viral infectivity in human TZM-bl cells after 48 hrs by firefly luciferase reporter gene assay; format: functional, organism-based; conditions: Human immunodeficiency virus 1, NL4-3, TZM-bl
How it was run: (§6)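 Single-round infectivity of VSV-G pseudotyped HIV-1 (pDHIV3-GFP, NL4-3 genes minus nef/env) made in transfected HEK293T producer cells. Compounds added to producers 4 h post-transfection; virions harvested at 24 h, filtered, normalized by p24 ELISA. TZM-bl cells (10,000/well) infected with 500 pg p24/well in triplicate for 48 h; LTR-driven firefly luciferase luminescence read. EC50 derived from concentration series.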

[12] = system: Human immunodeficiency virus 1; assay: Antiviral activity against HIV-1 NL4-3 assessed as reduction in viral production […] after 24 hrs by fluorescence microscopy; format: functional, organism-based
How it was run: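 HEK293T producer cells transfected with GFP-marked pseudotyped HIV-1 vector plus VSV-G and treated with compound 4 h after transfection. Proviral GFP expression imaged by fluorescence microscopy 24 h after treatment, before virions were harvested.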

HEK293FT [13] = assay: Binding affinity to HIV-1 FSS RNA transfected in HEK293FT cells after 36 hrs by Renilla/firefly luciferase reporter gene assay; format: cell-based; conditions: Human immunodeficiency virus 1; how it was run: as §4
[14] = system: Human immunodeficiency virus 1; assay: Antiviral activity against HIV-1 NL4-3 infected in TZM-bl cells after 24 hrs
[15] = Cellular uptake in cytoplasm of HEK293FT cells at 50 uM measured for 12 hrs by fluorescence microscopy; format: ADME, cell-based; conditions: human
[16] = Binding affinity to HIV-1 FSS RNA in 20 mM HEPES buffer assessed as dissociation rate by surface plasmon resonance analysis in presence of 150 mM NaCl, 5 mM MgCl2 and 0.005 % tween-20; set-up: species or system Human immunodeficiency virus 1; how it was run: as §2
[17] = Binding affinity to HIV-1 FSS RNA in HBS buffer at pH 7.4 assessed as dissociation rate by surface plasmon resonance analysis; set-up: species or system Human immunodeficiency virus 1; how it was run: as §5
[18] = system: Human immunodeficiency virus 1; assay: Antiviral activity against HIV-1 NL4-3 assessed as reduction in viral infectivity in human TZM-bl cells at 20 uM after 48 hrs by firefly luciferase reporter gene assay; format: functional; set-up: scale not given: the % may be the effect or the level left; how it was run: as §6
[19] = system: Human immunodeficiency virus 1; assay: Binding affinity to HIV-1 FSS RNA in 20 mM HEPES buffer assessed as association rate by surface plasmon resonance analysis in presence of 150 mM NaCl, 5 mM MgCl2 and 0.005 % tween-20; how it was run: as §2
[20] = system: Human immunodeficiency virus 1; assay: Increase in HIV-1 NL4-3 reverse transcriptase p66/51 level at 10 to 40 uM by Western blotting analysis; format: functional, organism-based
How it was run: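 Pseudotyped virions from compound-treated producer cells, equal loads by p24 ELISA, pelleted through 20% sucrose at 100,000g. Western blot for RT and p24. Densitometry of nonsaturated bands gave p160/(p66+p51) and total RT/p24 ratios.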

[21] = Selectivity ratio of KD for FSS DNA (unknown origin) to KD for HIV-1 FSS RNA; how it was run: as §3
[22] = system: Human T-lymphotropic virus 2; assay: Binding affinity to HTLV-2 FSS RNA up to 3 uM by surface plasmon resonance analysis
[23] = Cytotoxicity against HEK293FT cells assessed as cell viability at <60 uM after 24 hrs by WST-1 assay; format: cell-based; conditions: human
How it was run: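 HEK293FT cells at 80% confluence in DMEM/10% FBS exposed to compound (up to 0.5 mM) or a water control, in triplicate, for 24 h at 37 °C. WST-1 reagent then added for 2 h. Absorbance at 450 minus 690 nm, blank-corrected, plotted against concentration. Error is SD of three measurements.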

[24] = Cellular uptake in nucleus of HEK293FT cells at 50 uM measured for 12 hrs by fluorescence microscopy; format: ADME, cell-based; conditions: human

Question: For `CN(C)CCCNC(=N)c1ccc(C(=N)NCCCN(C)C)cc1`, which Kd [1] is on record?
Answer: 360 µM

Question: For `CCc1nc2cc3ccccc3cc2cc1C(=O)N[C@@H](C/C=C\C[C@H](NC(=O)c1cc2cc3ccccc3cc2nc1CC)C(=O)N1CCC[C@H]1C(=O)N[C@@H](Cc1ccccc1)C(=O)NCCCN)C(=O)N1CCC[C@H]1C(=O)N[C@@H](Cc1ccccc1)C(=O)NCCCN`, which Kd [2] is on record?
Answer: 265 nM

Question: And the Activity (HEK293FT [3])?
Answer: inactive

Question: And the Kd [4]?
Answer: 334 nM

Question: What about the Kd [5] of the same compound?
Answer: 66 nM

Question: And the Kd [6]?
Answer: 71 nM

Question: And the Ratio [7]?
Answer: 5

Question: And the Activity (HEK293FT [8])?
Answer: > 50%

Question: And the Kd [9]?
Answer: 0.102 µM

Question: What about the Ka [10] of the same compound?
Answer: 4.25 ×10⁴ /M/s

Question: What about the EC50 [11] of the same compound?
Answer: 3900 nM

Question: And the Activity [12]?
Answer: Dose-dependent effect

Question: What about the Activity (HEK293FT [13]) of the same compound?
Answer: Dose-dependent effect

Question: And the Activity [14]?
Answer: Active

Question: What about the Drug uptake [15] of the same compound?
Answer: Active

Question: What about the Kd [16] of the same compound?
Answer: 1.35 ×10⁻³ /s

Question: And the “Dissociation rate constant (koff)” value [17]?
Answer: 4.11 ×10⁻³ /s

Question: And the Activity [18]?
Answer: >90%

Question: What about the Ka [19] of the same compound?
Answer: 2.17 ×10⁴ /M/s

Question: And the Activity [20]?
Answer: Active

Question: What about the Ratio [21] of the same compound?
Answer: 4

Question: What about the Activity [22] of the same compound?
Answer: inactive

Question: And the Activity [23]?
Answer: Non-toxic

Question: What about the Drug uptake [24] of the same compound?
Answer: Active

Question: Which EC50 [11] does the source give for `CC(C)(C)NC(=O)[C@@H]1CN(Cc2cccnc2)CCN1C[C@@H](O)C[C@@H](Cc1ccccc1)C(=O)N[C@H]1c2ccccc2C[C@H]1O` [INDINAVIR] here?
Answer: 14.8 nM

Question: With `CCc1nc2ccccc2cc1C(=O)N[C@@H](C/C=C/C[C@H](NC(=O)c1cc2ccccc2nc1CC)C(=O)N1CCC[C@H]1C(=O)N[C@@H](Cc1ccccc1)C(=O)NCCCN)C(=O)N1CCC[C@H]1C(=O)N[C@@H](Cc1ccccc1)C(=O)NCCCN` as the compound, how does the Kd [9] read?
Answer: 4.66 µM

Question: What about the Ka [10] of the same compound?
Answer: 1.62 ×10³ /M/s

Question: What about the “Dissociation rate constant (koff)” value [17] of the same compound?
Answer: 7.5 ×10⁻³ /s

Question: What does the source list for `CCc1nc2cc3ccccc3cc2cc1C(=O)N[C@@H](C/C=C/C[C@H](N)C(=O)N1CCC[C@H]1C(=O)N[C@@H](Cc1ccccc1)C(=O)NCCCN)C(=O)N1CCC[C@H]1C(=O)N[C@@H](Cc1ccccc1)C(=O)NCCCN`?
Answer: Kd [9]: 20.7 µM; Ka [10]: 7.71 ×10³ /M/s; Dissociation rate constant (koff) [17]: 1.63 ×10⁻¹ /s; Activity [22]: inactive
